Test results reported in ChEMBL document CHEMBL4014350, “Alkoxyurea-Based Histone Deacetylase Inhibitors Increase Cisplatin Potency in Chemoresistant Cancer Cell Lines” (J Med Chem, 2017).

Columns and labels:
A2780cisR = test: Antiproliferative activity against human A2780cisR cells measured after 72 hrs by MTT assay; type: functional, cell-based
[1] = Inhibition of HDAC in human Cal27CisR cells using Boc-Lys(epsilon-Ac)-AMC as substrate preincubated for 18 hrs followed by substrate addition measured after 3 hrs by fluorescence assay; type: cell-based
CAL-27 [2] = test: Antiproliferative activity against human CAL27 cells measured after 72 hrs by MTT assay; type: functional, cell-based; details: CAL-27, 72 h
A2780 = test: Antiproliferative activity against human A2780 cells measured after 72 hrs by MTT assay; type: functional, cell-based; details: A2780, 72 h
[3] = Antiproliferative activity against human Cal27CisR cells measured after 72 hrs by MTT assay; type: functional, cell-based
[4] = Inhibition of HDAC in human CAL27 cells using Boc-Lys(epsilon-Ac)-AMC as substrate preincubated for 18 hrs followed by substrate addition measured after 3 hrs by fluorescence assay; type: cell-based; details: CAL-27
[5] = Inhibition of HDAC in human A2780CisR cells using Boc-Lys(epsilon-Ac)-AMC as substrate preincubated for 18 hrs followed by substrate addition measured after 3 hrs by fluorescence assay; type: cell-based
[6] = Inhibition of HDAC in human A2780 cells using Boc-Lys(epsilon-Ac)-AMC as substrate preincubated for 18 hrs followed by substrate addition measured after 3 hrs by fluorescence assay; type: cell-based
Homo sapiens = organism: Homo sapiens; test: Selectivity ratio of IC50 for HDAC in human A2780 cells to IC50 for HDAC in human A2780CisR cells; type: cell-based
[7] = biological target: T1, Protein deacetylase HDAC6 (Homo sapiens, UniProt Q9UBN7); test: Inhibition of full length human recombinant N-terminal GST-tagged HDAC6 expressed in baculovirus infected sf9 cells Z-(Ac)Lys-AMC as substrate measured after 90 mins by fluorescence assay
T1 sequence (Q9UBN7 whole entry): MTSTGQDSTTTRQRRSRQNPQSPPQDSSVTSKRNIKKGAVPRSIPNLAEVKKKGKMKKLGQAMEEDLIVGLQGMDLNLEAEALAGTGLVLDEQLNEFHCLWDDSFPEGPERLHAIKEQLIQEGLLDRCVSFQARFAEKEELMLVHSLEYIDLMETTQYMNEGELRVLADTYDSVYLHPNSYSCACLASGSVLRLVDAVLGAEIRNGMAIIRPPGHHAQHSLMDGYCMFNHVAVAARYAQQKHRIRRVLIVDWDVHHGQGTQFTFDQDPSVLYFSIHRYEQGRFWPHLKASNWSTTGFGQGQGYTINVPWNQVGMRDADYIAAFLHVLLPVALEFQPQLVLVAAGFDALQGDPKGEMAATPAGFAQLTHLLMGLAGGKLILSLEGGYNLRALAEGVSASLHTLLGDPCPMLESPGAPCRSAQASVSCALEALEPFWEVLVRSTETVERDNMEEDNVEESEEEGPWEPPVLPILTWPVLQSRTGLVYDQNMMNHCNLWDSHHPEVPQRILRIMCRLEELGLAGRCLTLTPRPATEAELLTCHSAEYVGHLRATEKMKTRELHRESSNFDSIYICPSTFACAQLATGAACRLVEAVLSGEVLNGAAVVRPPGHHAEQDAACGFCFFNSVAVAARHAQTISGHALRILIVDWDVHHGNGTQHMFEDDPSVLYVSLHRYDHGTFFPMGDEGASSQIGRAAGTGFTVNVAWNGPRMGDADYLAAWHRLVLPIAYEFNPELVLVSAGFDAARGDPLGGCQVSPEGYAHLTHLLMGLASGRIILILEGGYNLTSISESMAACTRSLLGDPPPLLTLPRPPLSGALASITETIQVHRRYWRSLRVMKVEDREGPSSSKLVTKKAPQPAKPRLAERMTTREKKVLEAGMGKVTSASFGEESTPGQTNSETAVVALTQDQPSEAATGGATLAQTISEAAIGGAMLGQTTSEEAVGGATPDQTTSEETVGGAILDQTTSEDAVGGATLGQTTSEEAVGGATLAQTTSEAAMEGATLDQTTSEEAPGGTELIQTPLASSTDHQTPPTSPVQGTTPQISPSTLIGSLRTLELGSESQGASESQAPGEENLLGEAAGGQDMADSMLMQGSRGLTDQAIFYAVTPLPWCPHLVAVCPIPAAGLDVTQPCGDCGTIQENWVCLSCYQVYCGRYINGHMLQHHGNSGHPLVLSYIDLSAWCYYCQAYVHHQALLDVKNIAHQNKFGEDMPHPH

Histone deacetylase 8 = biological target: T2, Histone deacetylase 8 (Homo sapiens, UniProt Q9BY41); test: Inhibition of human HDAC8 using Z-L-Lys(epsilon-trifluoroacetyl)-AMC as substrate measured after 90 mins by fluorescence assay
T2 sequence (Q9BY41 whole entry): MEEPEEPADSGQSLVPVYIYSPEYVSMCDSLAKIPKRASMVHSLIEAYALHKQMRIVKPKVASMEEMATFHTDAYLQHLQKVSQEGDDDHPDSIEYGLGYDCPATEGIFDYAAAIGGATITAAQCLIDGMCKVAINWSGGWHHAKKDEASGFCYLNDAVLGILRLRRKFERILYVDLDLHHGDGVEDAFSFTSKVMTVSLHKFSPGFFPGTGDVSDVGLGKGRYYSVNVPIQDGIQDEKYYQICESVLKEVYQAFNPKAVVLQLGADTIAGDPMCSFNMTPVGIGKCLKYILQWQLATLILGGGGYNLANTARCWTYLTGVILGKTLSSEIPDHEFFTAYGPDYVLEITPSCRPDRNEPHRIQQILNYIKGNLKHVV

Histone deacetylase 4 = Histone deacetylase 4 (Homo sapiens, UniProt P56524); test: Inhibition of recombinant human N-terminal GST-tagged/C-terminal His-tagged HDAC4 expressed in insect cells using Boc-K(Ac)-AMC as substrate by fluorescence assay
Chain of Histone deacetylase 4 (P56524 whole entry): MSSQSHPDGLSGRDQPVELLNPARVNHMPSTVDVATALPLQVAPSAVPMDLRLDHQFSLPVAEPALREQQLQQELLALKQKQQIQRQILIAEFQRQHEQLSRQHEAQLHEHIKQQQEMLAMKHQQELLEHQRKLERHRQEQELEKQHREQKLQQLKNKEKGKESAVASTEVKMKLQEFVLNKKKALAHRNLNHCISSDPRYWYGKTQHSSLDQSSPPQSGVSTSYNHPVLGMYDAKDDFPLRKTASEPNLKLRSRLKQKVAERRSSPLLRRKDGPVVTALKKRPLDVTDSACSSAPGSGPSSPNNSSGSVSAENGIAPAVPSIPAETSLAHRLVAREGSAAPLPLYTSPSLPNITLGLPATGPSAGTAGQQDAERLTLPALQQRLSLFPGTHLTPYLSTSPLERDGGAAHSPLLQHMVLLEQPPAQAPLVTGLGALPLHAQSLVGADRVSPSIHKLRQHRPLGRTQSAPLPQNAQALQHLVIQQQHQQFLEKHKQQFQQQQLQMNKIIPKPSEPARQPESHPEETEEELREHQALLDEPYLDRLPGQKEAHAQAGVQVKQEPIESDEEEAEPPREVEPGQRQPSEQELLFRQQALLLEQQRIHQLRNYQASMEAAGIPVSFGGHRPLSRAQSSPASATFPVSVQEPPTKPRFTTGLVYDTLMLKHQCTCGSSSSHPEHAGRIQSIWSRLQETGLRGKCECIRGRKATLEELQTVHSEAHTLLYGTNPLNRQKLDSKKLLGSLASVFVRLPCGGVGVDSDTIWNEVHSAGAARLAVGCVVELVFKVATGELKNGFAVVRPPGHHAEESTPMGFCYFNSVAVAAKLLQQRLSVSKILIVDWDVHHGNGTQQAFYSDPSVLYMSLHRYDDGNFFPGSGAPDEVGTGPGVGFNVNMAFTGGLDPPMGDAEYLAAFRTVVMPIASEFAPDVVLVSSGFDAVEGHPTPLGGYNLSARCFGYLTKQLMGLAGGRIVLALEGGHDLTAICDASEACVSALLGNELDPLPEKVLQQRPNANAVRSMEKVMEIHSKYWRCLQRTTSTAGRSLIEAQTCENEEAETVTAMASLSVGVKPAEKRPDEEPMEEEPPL

Histone deacetylase 1 = Histone deacetylase 1 (Homo sapiens, UniProt Q13547); test: Inhibition of recombinant full length human C-terminal FLAG/His-tagged HDAC1 expressed in baculovirus infected sf9 cells using Z-(Ac)Lys-AMC as substrate measured after 90 mins by fluorescence assay
Chain of Histone deacetylase 1 (Q13547 whole entry): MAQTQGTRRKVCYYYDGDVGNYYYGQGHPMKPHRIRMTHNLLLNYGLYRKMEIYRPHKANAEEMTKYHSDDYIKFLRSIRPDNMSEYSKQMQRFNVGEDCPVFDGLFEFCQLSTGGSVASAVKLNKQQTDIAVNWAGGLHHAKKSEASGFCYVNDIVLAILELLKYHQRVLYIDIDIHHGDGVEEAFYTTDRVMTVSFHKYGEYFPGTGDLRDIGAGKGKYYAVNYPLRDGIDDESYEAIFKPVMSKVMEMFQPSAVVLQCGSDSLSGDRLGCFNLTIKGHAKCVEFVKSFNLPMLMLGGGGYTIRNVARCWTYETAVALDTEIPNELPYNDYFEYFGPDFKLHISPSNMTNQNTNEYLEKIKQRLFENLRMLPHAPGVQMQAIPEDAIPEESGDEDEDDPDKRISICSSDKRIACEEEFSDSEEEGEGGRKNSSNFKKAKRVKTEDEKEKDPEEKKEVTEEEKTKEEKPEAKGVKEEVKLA

CAL-27 [8] = test: Potentiation of cisplatin-induced cytotoxicity against human CAL27 cells assessed as decrease in cell viability at 10 uM preincubated for 48 hrs followed by cisplatin treatment measured after 72 hrs by MTT assay relative to cisplatin alone; type: functional
Procedure, shortened: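 Cells were preincubated 48 h with HDAC inhibitor, then cisplatin was added over a concentration range for 72 h, with MTT read-out. Shift factor is cisplatin-alone IC50 divided by combination IC50. Data are mean ± SEM of pooled data from at least three independent experiments, each in triplicate. Significance was by t test (p < 0.05).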

| IC50 (A2780cisR) [nM] | IC50 [1] [nM] | IC50 (A2780) [nM] | IC50 [4] [nM] | IC50 [5] [nM] | IC50 [6] [nM] | IC50 [7] [nM] | IC50 (Histone deacetylase 8) [nM] | IC50 (Histone deacetylase 4) [nM] | IC50 (Histone deacetylase 1) [nM] | Structure (SMILES) | IC50 (CAL-27 [2]) [nM] | IC50 [3] [nM] | Ratio IC50 (Homo sapiens) | fold change (FC) (CAL-27 [8]) |
| --- | --- | --- | --- | --- | --- | --- | --- | --- | --- | --- | --- | --- | --- | --- |
| 44200 | 204000 | 46800 | 190000 |  |  |  |  |  |  | CN(O)C(=O)CCCCCONC(=O)Nc1cccc2ccccc12 | 43700 | 65800 |  |  |
| 10500 | 1100 | 27300 | 1400 | 2000 | 2400 |  |  |  |  | O=C(CCCCCONC(=O)Nc1ccc2ncccc2c1)NO | 5800 | 7600 |  |  |
| 3600 | 56000 | 1700 | 107000 |  | 149000 |  |  |  |  | COc1cc(NC(=O)NOCCCCCC(=O)NO)c2nc(OC(C)C)cc(C)c2c1Oc1cccc(C(F)(F)F)c1 | 3900 | 2900 |  |  |
| 1600 | 1000 | 1400 | 1000 | 1600 | 5100 |  |  |  |  | O=C(CCCCCONC(=O)Nc1ccc2ccccc2c1)NO | 1700 | 2300 | 2 to 3.4 |  |
| 11600 | 1300 |  | 1300 | 900 | 1100 | 51.7 | 11200 | > 10000 | 189 | O=C(CCCCCONC(=O)Nc1cnc2ccccc2c1)NO | 3000 | 5400 |  |  |
|  |  |  |  |  | 1680 |  |  |  |  | O=C(CCCCCCC(=O)Nc1ccccc1)NO [VORINOSTAT] |  |  |  |  |
| 7900 | 1000 |  | 1100 | 900 | 1100 |  |  |  |  | O=C(CCCCCONC(=O)Nc1cccc2ccccc12)NO | 1600 | 3900 |  |  |
| 1300 | 2800 | 4300 | 3400 | 1700 | 3300 |  |  |  |  | Cc1ccc2cccc(NC(=O)NOCCCCCC(=O)NO)c2n1 | 2200 | 4700 | 2 to 3.4 |  |
| 1000 | 900 | 3000 | 900 | 900 | 2100 |  |  |  |  | O=C(CCCCCONC(=O)Nc1cccc2cccnc12)NO | 1100 | 2200 | 2 to 3.4 |  |
|  | 12100 |  | 16100 |  |  |  |  |  |  | CN1CCc2c(c3ccccc3n2Cc2ccc(C(=O)NO)cc2)C1 [TUBASTATIN A] | 4600 | 10800 |  | 1.1 |
